# From ChEMBL document CHEMBL4364245 (Eur J Med Chem, 2019)
# What was measured:
# [1] = Cytotoxicity against chicken CEF cells assessed as reduction in cell viability incubated for 48 hrs by CCK8 assay; assay type: cell-based, Gallus gallus
# Procedure, shortened: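 Mock-infected chicken embryo fibroblasts received 2-fold serial dilutions of compound in DMEM with 1% FBS for 48 h at 37°C under 5% CO₂. Viability was read by CCK-8 (90 min, A450).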
# [2] = test system: Influenza A virus; experiment: Antiviral activity against Influenza A virus (A/goose/Guangdong/SH7/2013(H5N1)) infected in CEF cells assessed as reduction in virus-induced cytopathic effect incubated for 48 hrs by CCK-8 assay; assay type: functional, organism-based
# [3] = test system: Influenza A virus; experiment: Antiviral activity against Influenza A virus (A/Chicken/Hebei/LZF/2014(H5N2)) infected in CEF cells assessed as reduction in virus-induced cytopathic effect incubated for 48 hrs by CCK-8 assay; assay type: functional, organism-based
# [4] = Inhibition of influenza B virus (B/PHUKET/3073/2013)) Neuraminidase in using 4-MUNANA as substrate preincubated for 10 mins followed by substrate addition and measured after 40 mins by fluorescence based assay
# Procedure, shortened: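 Influenza B/PHUKET/3073/2013 NA, in MES buffer at pH 6.5 with CaCl₂, was preincubated with inhibitor for 10 min at 37°C. MUNANA substrate was added for 40 min at 37°C, and the reaction was stopped with 0.2 M glycine-NaOH at pH 10.2. Fluorescence was read at ex 365 / em 455 nm minus substrate blanks. IC50 was taken from % inhibition curves, mean ± SD of three experiments.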
# [5] = molecular target: Neuraminidase (Influenza A virus (A/Memphis/1/1971(H3N2)), UniProt P03471); experiment: Inhibition of influenza A virus (A/Chicken/Hebei/LZF/2014(H5N2)) Neuraminidase N2 in using 4-MUNANA as substrate preincubated for 10 mins followed by substrate addition and measured after 40 mins by fluorescence based assay
# Chain of Neuraminidase (Influenza A virus (A/Memphis/1/1971(H3N2)), UniProt P03471) (P03471 whole entry): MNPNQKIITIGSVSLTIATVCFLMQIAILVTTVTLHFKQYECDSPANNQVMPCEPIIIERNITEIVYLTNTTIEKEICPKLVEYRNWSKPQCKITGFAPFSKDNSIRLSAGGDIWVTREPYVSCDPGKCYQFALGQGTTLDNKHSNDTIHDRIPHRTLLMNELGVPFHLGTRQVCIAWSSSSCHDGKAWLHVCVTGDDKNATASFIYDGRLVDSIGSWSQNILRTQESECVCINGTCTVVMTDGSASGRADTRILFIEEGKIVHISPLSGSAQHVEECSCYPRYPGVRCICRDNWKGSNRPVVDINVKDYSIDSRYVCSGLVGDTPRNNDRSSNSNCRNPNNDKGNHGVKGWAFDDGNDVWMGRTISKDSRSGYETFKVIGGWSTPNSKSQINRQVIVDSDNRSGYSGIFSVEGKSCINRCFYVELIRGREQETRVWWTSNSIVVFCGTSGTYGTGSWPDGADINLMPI
SMILES,CC50 at 48 h [1] [µM],EC50 [2] [µM],EC50 [3] [µM],IC50 [4] [µM],IC50 [5] [µM]
CCC(CC)O[C@@H]1C=C(C(=O)N[C@@H](C(=O)O)C(C)C)C[C@H](NCc2ccc(SC)cc2)[C@H]1NC(C)=O,> 200,> 100,26.6,> 100,–
CCC(CC)O[C@@H]1C=C(C(=O)NCc2ccc(C(=O)O)cc2)C[C@H](NCc2ccc(N3CCCC3)cc2)[C@H]1NC(C)=O,–,–,–,–,4.7
CCC(CC)O[C@@H]1C=C(C(=O)O)C[C@H](NCc2ccc(SC)cc2)[C@H]1NC(C)=O,> 200,0.66,0.48,7.97,8.34
CCC(CC)O[C@@H]1C=C(C(=O)NCc2ccc(F)cc2)C[C@H](NCc2ccc(N3CCCC3)cc2)[C@H]1NC(C)=O,–,–,–,–,48.4
CCC(CC)O[C@@H]1C=C(C(=O)NCc2ccc(Cl)cc2)C[C@H](NCc2ccc(N3CCCC3)cc2)[C@H]1NC(C)=O,77.1,> 100,> 100,–,0.94
CCC(CC)O[C@@H]1C=C(C(=O)N[C@@H](C(=O)O)C(C)C)C[C@H](NCc2ccc(Sc3ccccc3)cc2)[C@H]1NC(C)=O,–,–,–,> 100,> 100
CCC(CC)O[C@@H]1C=C(C(=O)NCc2ccc(C(=O)O)cc2)C[C@H](NCc2ccc(Sc3ccccc3)cc2)[C@H]1NC(C)=O,–,–,–,–,> 100
CCC(CC)O[C@@H]1C=C(C(=O)NCc2ccc(Cl)cc2)C[C@H](NCc2ccc(SC)cc2)[C@H]1NC(C)=O,–,–,–,> 100,–
CCC(CC)O[C@@H]1C=C(C(=O)NCc2ccc(C(=O)O)cc2)C[C@H](NCc2ccc(N(CC)CC)cc2)[C@H]1NC(C)=O,–,–,–,–,13.3
CCC(CC)O[C@@H]1C=C(C(=O)N[C@@H](C(=O)O)C(C)C)C[C@H](NCc2ccc(N3CCCC3)cc2)[C@H]1NC(C)=O,–,–,–,–,2.41
CCC(CC)O[C@@H]1C=C(C(=O)O)C[C@H](N)[C@H]1NC(C)=O [OSELTAMIVIR CARBOXYLATE],> 200,0.82,0.17,0.037,–
